Sampled rows, rich in hits. Any-hit rate of the full collection: about 0.99%.
Insulin prom up: MIN6 insulin promoter up-regulation; 190,000 compounds, 0.3% hits; z-score at 5 µM; MIN6 insulin promoter-GFP reporter, high-content imaging; active compounds read high;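 active = z-score above 3 at 5 µM with at least 500 cells counted in the well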
Tn6 DDE FP: inhibitors of Tn6 peptide binding to human fibrin DD(E). Fibrin DD(E) TRITC-Tn6 fluorescence polarization displacement. inhibition, % at 8.3 µM. 370,000 compounds, 0.21% hits. P02675;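 active = inhibition above a per-campaign cutoff: mean of compounds within control limits plus 3 SD, cut at about 15% in these data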;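 also: 0% = median of all compound wells on the plate and 100% = blocking peptide control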
Target sequence (P02675 whole entry, looked up): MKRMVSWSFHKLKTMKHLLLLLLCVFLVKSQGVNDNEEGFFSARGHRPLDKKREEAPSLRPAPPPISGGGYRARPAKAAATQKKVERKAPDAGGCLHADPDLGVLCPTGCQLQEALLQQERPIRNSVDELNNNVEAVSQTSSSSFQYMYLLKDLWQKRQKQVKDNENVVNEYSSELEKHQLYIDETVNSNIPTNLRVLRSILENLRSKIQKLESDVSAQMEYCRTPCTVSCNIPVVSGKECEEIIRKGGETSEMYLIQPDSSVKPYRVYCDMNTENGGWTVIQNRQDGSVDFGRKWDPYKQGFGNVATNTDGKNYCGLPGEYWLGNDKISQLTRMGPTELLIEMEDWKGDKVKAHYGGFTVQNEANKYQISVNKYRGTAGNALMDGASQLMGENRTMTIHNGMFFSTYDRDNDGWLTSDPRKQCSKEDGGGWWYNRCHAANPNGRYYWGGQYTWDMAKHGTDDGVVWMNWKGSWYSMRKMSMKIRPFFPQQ
DDE Tn7 FP inh: inhibitors of Tn7 peptide binding to human fibrin DD(E); P02675; FP displacement of FITC-Tn7 peptide from fibrin DD(E); 0% = median of compound wells per plate; inhibition, % at 8.3 µM; 370,000 compounds, 0.13% hits; AID 720508;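 active = inhibition above the mean of compounds falling within the control limits plus 3 SD of them, cut at about 14% in these data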;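 also: 0% = plate median of compound wells and 100% = 10 µM Aha-Tn7 peptide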
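Assay system: Human fibrin DD(E) protein | Medium: Tris buffer with calcium and detergent, pH 7.8 | Reagent: 0.1 µM fluorescent Tn7 | Compound dosing: Single point at 8.3 µM | Times: 10 min preincubation, 3 h with tracer, room temperature | Detection: Fluorescence polarization of the labelled Tn7 tracer | Controls: Aha-Tn7 high control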
ABCB1 inh: inhibitors of human ABCB1 transporter, ABCG2 counter-screen. P08183. CCRF-Adr cells, JC-1 efflux, flow cytometry. inhibition, % at 6.6 µM. 190,000 compounds, 0.067% hits; in the data active = inhibition above about 40%;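 also: 0% = vehicle and 100% = reference inhibitor; higher value means more JC-1 retained so stronger ABCB1 efflux block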
ABCG2 inh: inhibitors of human ABCG2 transporter, ABCB1 counter-screen; IgMXP3 cells, JC-1 efflux, flow cytometry; inhibition, % at 6.6 µM; 190,000 compounds, 0.1% hits; AID 1325;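 active = inhibition above 80%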;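 also: 0% = DMSO and 100% = nicardipine control wells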
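Read-out basis: Efflux inhibition in percent versus controls | Test system: ABCG2 IgMXP3 and barcoded ABCB1 CCRF-Adr cell mix | Quantity: 3 million cells/mL in well | Schedule: 10 min at 25 °C | Control set: Nicardipine as high control, DMSO as low control | Reagent: JC-1 as fluorescent efflux pump substrate | Signal: Flow cytometry of retained JC-1 fluorescence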
GRK2 aptamer HTS: inhibitors of human GRK2 displacing RNA aptamer | bead flow cytometry, FAM-aptamer displacement from GRK2 | inhibition of aptamer binding, % at 10 µM | 330,000 compounds, 0.59% hits;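 active = inhibition of aptamer binding above 40%, roughly 3 SD of noise, on plates passing a quality check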;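 also: median bead fluorescence of bound FAM aptamer so fluorescent compounds give negative values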
* = called active by the depositor; x = not tested or not shown.

SMILES	Insulin prom up	Tn6 DDE FP	DDE Tn7 FP inh	ABCB1 inh	ABCG2 inh	GRK2 aptamer HTS
CCCCN1C(=N)N([C@@H](CCC)CN2CCC[C@H]2CN2C(N)=NC[C@H]2C(C)C)C[C@H]1[C@H](C)CC	x	5	3	x	x	100*
C/C(=N\NC(=O)Nc1ccccc1)c1ccc2ccccc2c1	-0.17	-5	6	1	3	100*
COC(=O)[C@]12C[C@H](CC(=O)NCC3CCCCC3)C(=O)N(Cc3cccc4ccccc34)C1=C[C@H](C(C)C)O[C@@H]2C1CC1	x	8	-9	x	x	x
O=C(NCCCn1ccnc1)/C(=C\c1cccs1)NC(=O)c1ccco1	-0.12	-1	5	0	10	41*
COc1cc(C)nc(N2CCCC(C(=O)Nc3cccc(Cl)c3C)C2)n1 (centres undefined)	3.9*	0	-10	0	3	0
CC(C)[C@H](NC(=O)OCc1ccccc1)C(=O)OCC(=O)NC1(C#N)CCCC1	x	14	15*	x	x	2
Cc1noc(/C=C/N(C)C)c1S(=O)(=O)N1CCCC(C(=O)NCc2ccc(F)cc2)C1 (centres undefined)	0.02	x	x	0	0	0
Oc1c(/C=C/C=C/C=Nc2ccccc2)sc(=S)n1Cc1ccccc1	3.3*	1	4	x	x	2
CC(C)(C)NC(=O)C(c1cccnc1)N(C(=O)c1cnc[nH]1)c1ccc(C(C)(C)C)cc1 (centres undefined)	x	4	-2	x	x	x
Nc1cccc2c1C(=O)N(C(=O)c1cccc(S(=O)(=O)N3CCCC3)c1)C2=O	3.1*	0	0	0	0	0
C[C@H]1CCCCO[C@@H](CN(C)CC2CC2)[C@@H](C)CN([C@@H](C)CO)C(=O)c2cc(NS(=O)(=O)c3ccccc3)ccc2O1	x	7	1	x	x	x
N=C1/C(=C\c2ccc(Br)o2)C(=O)N=C2SC(CC(=O)N3CCCCC3)=NN12	x	-6	-4	x	x	15
NS(=O)(=O)c1ccc(NC(=O)COc2ccc(C(=O)c3ccc(F)cc3)cc2)cc1	-0.62	24*	1	x	x	0
O=C1CCC[C@H]2C[C@H](NCc3ccccc3F)CC[C@]23CCCN13	x	-3	0	x	x	x
CCS(=O)(=O)c1ccc2oc(SCC(=O)NC34CC5CC(CC(C5)C3)C4)nc2c1	x	-4	3	1	52	0
CCOC(=O)N1CCN(Cc2nc(-c3ccc(OC)cc3)no2)CC1	x	x	x	x	x	0
COc1cc(OC)cc(C(=O)Nc2cccc(C(C)=O)c2)c1	3.5*	-4	2	1	7	0
CC(Oc1ccc(Cl)cc1)c1ccnn1S(=O)(=O)c1ccccc1 (centres undefined)	0.13	-13	-9	1	4	0
CC(C(=O)O)N1C(=O)/C(=C/C=C/c2ccco2)SC1=S (centres undefined)	-0.53	-3	1	-1	-5	98*
Cc1cc(C(=O)COc2ccc([N+](=O)[O-])cc2)c(C)n1C1CC1	-0.04	-5	-2	x	x	4
COC(=O)CNC(=O)CNC1(C(=O)NCCc2c[nH]c3ccccc23)CCCCC1	x	-2	0	x	x	x
COC(=O)[C@@H](NC(=O)Nc1cccc(OC)c1)C(C)C	3*	-3	-3	0	2	1
O=C(COc1ccccc1Cl)Nc1ccc(N2CCCC2)cc1	x	10	-2	x	x	54*
CCN(CC)c1ccc2cc(C#N)c(=O)oc2c1	4.2*	6	3	0	1	0
O=C(NCc1cccs1)c1cc(-c2cccs2)on1	0.81	91*	6	-1	-14	2
SMILES	Insulin prom up	Tn6 DDE FP	DDE Tn7 FP inh	ABCB1 inh	ABCG2 inh	GRK2 aptamer HTS
O=C(O)C1=CC(=C(c2ccc(O)c(C(=O)O)c2)c2ccc(O)c(C(=O)O)c2)C=CC1=O	x	x	x	x	x	99*
C=CCn1c(SCC(=O)Nc2ccccc2-c2ccccc2)nnc1-c1ccc(Cl)cc1	x	-5	-8	x	x	x
CCOC(=O)CC[C@@H]1CC[C@]2(CCCN(C(=O)c3ccco3)C2)O1	x	2	-1	x	x	x
O=C(CCN1C(=O)c2ccccc2C1=O)NCc1ccccc1	x	6	1	x	x	0
COc1cc(S(=O)(=O)N2CCOCC2)ccc1NC(=O)COC(=O)C12CC3CC(CC(C3)C1)C2	3.9*	7	3	1	10	3
CCCc1cc(=O)[nH]c(SCC(=O)NC(=O)OCC)n1	0.25	6	4	0	1	0
O=S1(=O)C=CCN1Cc1cn(Cc2cccc(Cl)c2)nn1	x	3	-4	x	x	x
C[n+]1cc(C(=O)N2CCCCC2)ccc1/C=C/c1c[nH]c2ccccc12	4*	2	-46	1	1	0
COc1ccc(OC)c(NC(=O)COC(=O)c2cc3c(s2)CCC3)c1	x	2	-3	0	0	42*
Nc1ccc(N2CCN(CCCCN3C(=O)C4CCCN4C3=O)CC2)cc1 (centres undefined)	-0.33	50*	1	0	-1	0
COc1ccccc1NC(=O)COC(=O)c1cc2c(s1)CCC2	x	1	2	x	x	x
O=c1c2cc3cc4c(cc3nc2ncn1CCc1ccccc1)OCO4	x	-4	2	x	x	x
CCOC(=O)/C(C#N)=C(C)/C=C1\Sc2ccccc2N1CC	1.9	-1	2	-5	-11	0
C/C(=N/NC(=O)Cc1cccs1)c1cccc([N+](=O)[O-])c1	x	1	0	x	x	x
CCOc1ccc(-n2c(SCc3nc4ccccc4[nH]3)nnc2-c2cccc(Cl)c2)cc1	x	4	7	x	x	x
CCn1c(SCC(=O)N2CCc3ccccc3C2)nc2c1c(=O)n(C)c(=O)n2C	0.52	7	-2	1	2	3
N#CCC(=O)N/N=C/c1ccc(N2N=C(c3ccccc3)CC2c2ccccc2)cc1 (centres undefined)	x	-10	1	x	x	67*
CC(C)=NNc1nc2c(c(=O)n(C)c(=O)n2C)n1CCc1ccccc1	4.2*	-3	-9	0	7	0
Cc1ccc(OC[C@@H](O)CN2CCC(C(O)(c3ccccc3)c3ccccc3)CC2)cc1	x	-6	2	x	x	x
CC(C)[C@H](NC(=O)OCc1ccccc1)C(=O)OCC(=O)NC1CCCCC1	-0.48	-2	8	1	13	0
COc1cc(C(=O)Nc2ccc(S(=O)(=O)NC(C)(C)C)cc2)cc(OC)c1OC	x	-1	-7	1	6	3
COC(=O)C1=C(C)N(CCCC(=O)O)C(=O)NC1c1cccs1 (centres undefined)	0.74	-6	4	45*	0	0

Bioassay records deposited in PubChem by several laboratories.
